# From ChEMBL document CHEMBL1157882, “Novel 2-[(benzylamino)methyl]pyrrolidine-3,4-diol derivatives as alpha-mannosidase inhibitors and with antitumor activities against hematological and solid malignancies” (Bioorg Med Chem, 2010)
# Activity calls are given as the source filed them. The rule behind the calls is not given here.
# Assays:
# [1] = species on record: Bos taurus; assay: Inhibition of beta-N-acetylglucosaminidase from bovine kidney at pH 4; set-up: concentration or dose not given beside the values; settings: concentration not given here
# [2] = system: MCF7; assay: Decrease in hTERT mRNA level in human MCF7 cells at 50 uM after 12 hrs by TLDA; type: functional, cell-based
# How it was run: (§1)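 SKBR3 and MCF7 cells seeded at 2 × 10⁵ per well, treated 12 h with 50 µM compound (DMSO stock); total RNA extracted, cDNA made with random hexamers, gene expression profiled by TaqMan low-density arrays (qPCR, duplicate per gene). Normalised to RPLP0; fold change versus DMSO vehicle-treated cells, calculated as 2^-ΔΔCT.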
# [3] = system: SK-BR-3; assay: Cell cycle arrest in human SKBR3 cells by accumulation of cells at S phase at 200 uM after 48 hrs by propidium iodide-staining based flow cytometry (reference value: 30%); type: functional
# [4] = Cytotoxicity in human multiple myeloma cells assessed as viable cells at 100 uM after 24 hrs by annexin V/propidium iodide staining based flow cytometry (reference value: 48.2%); type: functional; settings: Multiple myeloma cell, read-out: Activity
# [5] = Cytotoxicity in human B-CLL assessed as early apoptotic cells at 200 uM after 24 hrs by annexin V/propidium iodide staining based flow cytometry (reference value: 3.6 to 20.2%); type: functional
# [6] = system: Oryza sativa; assay: Inhibition of alpha-glucosidase from rice at 1 mM at pH 4
# How it was run: (§2)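 Glycosidase panel of commercial enzymes assayed at each enzyme's optimal pH with compound at 1 mM; percentage inhibition of enzyme activity calculated.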
# [7] = system: MCF7; assay: Decrease in CDC25 mRNA level in human MCF7 cells at 50 uM after 12 hrs by TLDA; type: functional, cell-based
# How it was run: (§3)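 SKBR3 or MCF7 cells, 2×10⁵/well, treated with 50 µM for 12 h. Total RNA was column-purified and reverse-transcribed with random hexamers, then assayed on TaqMan low-density arrays. Expression was normalised to RPLP0, with fold change versus DMSO-vehicle cells calculated as 2^-ΔΔCT. Q-PCR run in duplicate per gene.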
# [8] = system: SK-BR-3; assay: Decrease in ID1 mRNA level in human SKBR3 cells at 50 uM after 12 hrs by TLDA; type: functional, cell-based; how it was run: as §1
# [9] = Cytotoxicity in human multiple myeloma cells assessed as late apoptotic/necrotic cells at 200 uM after 24 hrs by annexin V/propidium iodide staining based flow cytometry (reference value: 9.1%); type: functional, Multiple myeloma cell
# [10] = Cytotoxicity in human B-CLL assessed as late apoptotic/necrotic cells at 200 uM after 24 hrs by annexin V/propidium iodide staining based flow cytometry (reference value: 10 to 14.7%); type: functional
# [11] = system: MCF7; assay: Decrease in cyclinE1 mRNA level in human MCF7 cells at 50 uM after 12 hrs by TLDA; type: functional, cell-based; how it was run: as §1
# [12] = molecular target: Beta-galactosidase (Escherichia coli) (UniProt Q8VNN2); assay: Inhibition of beta-galactosidase from Escherichia coli at 1 mM at pH 7; how it was run: as §2
# [13] = system: Aspergillus niger; assay: Inhibition of beta-xylosidase from Aspergillus niger at pH 5; set-up: concentration or dose not given beside the values; settings: concentration not given here
# [14] = molecular target: Alpha-galactosidase (Coffea arabica) (UniProt Q42656); assay: Inhibition of alpha-galactosidase from coffee beans at 1 mM at pH 6; how it was run: as §2
# [15] = Cytotoxicity against human U87 cells after 72 hrs by colorimetric assay; type: functional, cell-based, U-87MG ATCC; settings: Homo sapiens, U-87 MG, 72 h; read-out: IC50
# How it was run: (§4)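 Cells grown in McCoy's medium (adherent lines) or RPMI-1640 (U266), each with 10% FBS, L-glutamine and antibiotics, at 37 °C in 5% CO₂. Compound dissolved as a 100 mM DMSO stock, final DMSO ≤0.4%. Cells were exposed for 72 h across a 10^-2 to 400 µM range. Viability was read by CellTiter 96 Aqueous (2–4 h incubation, absorbance 490 nm). Triplicate wells; IC50 from curve fitting.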
# [16] = Cytotoxicity in human B-CLL assessed as late apoptotic/necrotic cells at 100 uM after 24 hrs by annexin V/propidium iodide staining based flow cytometry (reference value: 10 to 14.7%); type: functional
# [17] = system: SK-BR-3; assay: Increase in CDKN1A mRNA level in human SKBR3 cells at 50 uM after 12 hrs by TLDA; type: functional, cell-based; how it was run: as §1
# [18] = Cytotoxicity in human multiple myeloma cells assessed as viable cells at 50 uM after 24 hrs by annexin V/propidium iodide staining based flow cytometry (reference value: 48.2%); type: functional; settings: Multiple myeloma cell, read-out: Activity
# [19] = system: MCF7; assay: Increase in CDKN1A mRNA level in human MCF7 cells at 50 uM after 12 hrs by TLDA; type: functional, cell-based; how it was run: as §1
# [20] = Cytotoxicity in human B-CLL assessed as pre-necrotic cells at 100 uM after 24 hrs by annexin V/propidium iodide staining based flow cytometry (reference value: 1.3 to 3.7%); type: functional
# [21] = Cytotoxicity in human B-CLL assessed as early apoptotic cells at 100 uM after 24 hrs by annexin V/propidium iodide staining based flow cytometry (reference value: 3.6 to 20.2%); type: functional
# [22] = system: SK-BR-3; assay: Decrease in CDC25 mRNA level in human SKBR3 cells at 50 uM after 12 hrs by TLDA; type: functional, cell-based; how it was run: as §3
# [23] = system: A549; assay: Cytotoxicity against human A549 cells after 72 hrs by colorimetric assay; type: functional, cell-based; settings: Homo sapiens, A549, 72 h; read-out: IC50; how it was run: as §4
# [24] = system: A549; assay: Cytotoxicity against human A549 cells after 72 hrs by colorimetric assay in presence of antioxidant N-acetyl-cysteine; type: functional, cell-based
# [25] = system: Canavalia ensiformis; assay: Inhibition of beta-N-acetylglucosaminidase from jack bean at pH 5; set-up: concentration or dose not given beside the values; settings: concentration not given here
# [26] = Cytotoxicity in human B-CLL assessed as viable cells at 50 uM after 24 hrs by annexin V/propidium iodide staining based flow cytometry (reference value: 65.8 to 78%); type: functional; settings: read-out: Activity
# [27] = Inhibition of alpha-mannosidase from jack bean at pH 5; set-up: species or system Canavalia ensiformis
# [28] = system: PC-3; assay: Cytotoxicity against human PC3 cells after 72 hrs by colorimetric assay; type: functional, cell-based; settings: Homo sapiens, PC-3, 72 h; read-out: IC50; how it was run: as §4
# [29] = system: Saccharomyces cerevisiae; assay: Inhibition of alpha-glucosidase from yeast at 1 mM at pH 7; how it was run: as §2
# [30] = system: Jurkat; assay: Cytotoxicity in human Jurkat cells overexpressing Bcl2 assessed as cell death at 50 uM after 72 hrs by propidium iodide-staining based flow cytometry; type: functional
# How it was run: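 Jurkat T cells stably overexpressing Bcl-2, plus vector controls, in RPMI-1640 with 10% FBS. Seeded at 4×10⁴ per well and treated for 72 h with 40 µM etoposide, 2 µM doxorubicin or 50 µM compound. Dead cells counted by propidium iodide staining and flow cytometry; means of triplicates with SD.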
# [31] = Cytotoxicity in human B-CLL assessed as pre-necrotic cells at 200 uM after 24 hrs by annexin V/propidium iodide staining based flow cytometry (reference value: 1.3 to 3.7%); type: functional
# [32] = Cytotoxicity in human multiple myeloma cells assessed as early apoptotic cells at 200 uM after 24 hrs by annexin V/propidium iodide staining based flow cytometry (reference value: 0.1%); type: functional, Multiple myeloma cell
# [33] = system: MCF7; assay: Cytotoxicity against human MCF7 cells after 72 hrs by colorimetric assay; type: functional, cell-based; settings: Homo sapiens, MCF7, 72 h; read-out: IC50; how it was run: as §4
# [34] = system: SK-BR-3; assay: Cytotoxicity against human SKBR3 cells after 72 hrs by colorimetric assay; type: functional, cell-based; settings: Homo sapiens, SK-BR-3, 72 h; read-out: IC50; how it was run: as §4
# Chain of Alpha-galactosidase (Coffea arabica) (Q42656 16-378 limits assumed): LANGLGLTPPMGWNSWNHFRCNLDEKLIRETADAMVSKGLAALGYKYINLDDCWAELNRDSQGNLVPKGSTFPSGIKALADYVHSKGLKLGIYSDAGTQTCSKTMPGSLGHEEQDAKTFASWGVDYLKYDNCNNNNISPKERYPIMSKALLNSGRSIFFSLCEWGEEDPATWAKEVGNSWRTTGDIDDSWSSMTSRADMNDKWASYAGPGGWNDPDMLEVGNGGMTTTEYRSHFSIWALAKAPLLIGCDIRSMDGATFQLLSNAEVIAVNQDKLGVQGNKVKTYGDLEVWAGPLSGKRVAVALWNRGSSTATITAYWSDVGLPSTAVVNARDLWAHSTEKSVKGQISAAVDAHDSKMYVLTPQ
# Chain of Beta-galactosidase (Escherichia coli) (Q8VNN2 whole entry, looked up): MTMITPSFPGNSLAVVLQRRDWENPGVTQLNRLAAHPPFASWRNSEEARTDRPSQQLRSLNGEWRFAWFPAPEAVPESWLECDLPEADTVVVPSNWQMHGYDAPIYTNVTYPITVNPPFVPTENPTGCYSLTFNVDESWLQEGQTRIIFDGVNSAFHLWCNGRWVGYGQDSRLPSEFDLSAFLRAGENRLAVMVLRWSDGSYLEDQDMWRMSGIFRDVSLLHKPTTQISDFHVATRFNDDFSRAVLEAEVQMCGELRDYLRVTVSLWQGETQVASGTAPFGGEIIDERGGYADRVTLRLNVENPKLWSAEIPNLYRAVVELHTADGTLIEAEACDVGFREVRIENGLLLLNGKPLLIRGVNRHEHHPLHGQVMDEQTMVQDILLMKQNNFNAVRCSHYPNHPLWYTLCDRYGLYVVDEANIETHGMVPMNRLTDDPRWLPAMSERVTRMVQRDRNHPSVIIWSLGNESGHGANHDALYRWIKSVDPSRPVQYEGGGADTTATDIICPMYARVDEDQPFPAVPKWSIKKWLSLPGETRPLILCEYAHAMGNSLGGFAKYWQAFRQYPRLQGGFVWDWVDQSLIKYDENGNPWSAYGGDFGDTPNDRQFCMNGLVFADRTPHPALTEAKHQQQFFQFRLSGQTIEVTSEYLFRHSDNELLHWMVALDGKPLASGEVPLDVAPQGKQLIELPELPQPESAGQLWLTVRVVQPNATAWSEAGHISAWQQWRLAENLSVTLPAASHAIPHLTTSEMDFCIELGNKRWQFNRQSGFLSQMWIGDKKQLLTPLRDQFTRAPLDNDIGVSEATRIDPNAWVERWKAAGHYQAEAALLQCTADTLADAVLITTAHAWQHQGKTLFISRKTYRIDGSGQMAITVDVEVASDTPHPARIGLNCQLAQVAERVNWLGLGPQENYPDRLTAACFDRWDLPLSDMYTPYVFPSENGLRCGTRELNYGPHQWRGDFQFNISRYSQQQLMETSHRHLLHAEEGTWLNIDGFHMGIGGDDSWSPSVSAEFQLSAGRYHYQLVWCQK
compound,measurement,setting,value
OC[C@H](NC[C@H]1NC[C@H](O)[C@@H]1O)c1ccc(-c2ccc(C(F)(F)F)cc2)cc1,inhibition,[1],< 10%
same,Activity,[2],Active
same,Activity,[3],16%
same,viability at 100 µM,[4],27.6%
same,Activity,[5],1%
same,inhibition,[6],< 10%
same,Activity,[7],Active
same,Activity,[8],Active
same,Activity,[9],75.4%
same,Activity,[10],55.6%
same,Activity,[11],Active
same,inhibition,[12],< 10%
same,inhibition,[13],52%
same,inhibition,[14],< 10%
same,IC50,[15],80 µM
same,Activity,[16],11.1%
same,Activity,[17],Active
same,viability at 50 µM,[18],42.8%
same,Activity,[19],Active
same,Activity,[20],0.8%
same,Activity,[21],2.7%
same,Activity,[22],Active
same,IC50,[23],152 µM
same,Activity,[24],Active
same,inhibition,[25],< 10%
same,viability at 50 µM,[26],27%
same,IC50,[27],5 µM
same,Ki,[27],2.7 µM
same,IC50,[28],132 µM
same,inhibition,[29],< 10%
same,Activity,[30],Active
same,Activity,[31],0.5%
same,Activity,[32],0.3%
same,IC50,[33],77 µM
same,IC50,[34],48 µM
